Test results: PubChem BioAssay
Calls of active or inactive are those of the source. Unless noted, no stated cut-off is given here; in the data, active means inhibition above about 30%; inactive means the rest.

Legend:
[1] = reducers of endogenous Her2 protein level, primary screen, SKBR3 breast tumor cells, AlphaScreen, ATP viability (AID 461;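 active means Her2 level under about 52% in both replicate screens, with viability over 70% of control, limit read from the data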;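 on Her2 level: lower value means less Her2 protein in the cells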;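 on viability: percent of carrier control wells set as 100% viability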); details: 18-24 h, measured here: SKBR3 viability, ATP luminescence, at 10 µM
[2] = target: Receptor tyrosine-protein kinase erbB-2 (Homo sapiens) (UniProt P04626); assay: as above; details: 18-24 h, at 10 µM, stronger effect = lower value
Chain of Receptor tyrosine-protein kinase erbB-2 (Homo sapiens) (P04626 whole entry, looked up): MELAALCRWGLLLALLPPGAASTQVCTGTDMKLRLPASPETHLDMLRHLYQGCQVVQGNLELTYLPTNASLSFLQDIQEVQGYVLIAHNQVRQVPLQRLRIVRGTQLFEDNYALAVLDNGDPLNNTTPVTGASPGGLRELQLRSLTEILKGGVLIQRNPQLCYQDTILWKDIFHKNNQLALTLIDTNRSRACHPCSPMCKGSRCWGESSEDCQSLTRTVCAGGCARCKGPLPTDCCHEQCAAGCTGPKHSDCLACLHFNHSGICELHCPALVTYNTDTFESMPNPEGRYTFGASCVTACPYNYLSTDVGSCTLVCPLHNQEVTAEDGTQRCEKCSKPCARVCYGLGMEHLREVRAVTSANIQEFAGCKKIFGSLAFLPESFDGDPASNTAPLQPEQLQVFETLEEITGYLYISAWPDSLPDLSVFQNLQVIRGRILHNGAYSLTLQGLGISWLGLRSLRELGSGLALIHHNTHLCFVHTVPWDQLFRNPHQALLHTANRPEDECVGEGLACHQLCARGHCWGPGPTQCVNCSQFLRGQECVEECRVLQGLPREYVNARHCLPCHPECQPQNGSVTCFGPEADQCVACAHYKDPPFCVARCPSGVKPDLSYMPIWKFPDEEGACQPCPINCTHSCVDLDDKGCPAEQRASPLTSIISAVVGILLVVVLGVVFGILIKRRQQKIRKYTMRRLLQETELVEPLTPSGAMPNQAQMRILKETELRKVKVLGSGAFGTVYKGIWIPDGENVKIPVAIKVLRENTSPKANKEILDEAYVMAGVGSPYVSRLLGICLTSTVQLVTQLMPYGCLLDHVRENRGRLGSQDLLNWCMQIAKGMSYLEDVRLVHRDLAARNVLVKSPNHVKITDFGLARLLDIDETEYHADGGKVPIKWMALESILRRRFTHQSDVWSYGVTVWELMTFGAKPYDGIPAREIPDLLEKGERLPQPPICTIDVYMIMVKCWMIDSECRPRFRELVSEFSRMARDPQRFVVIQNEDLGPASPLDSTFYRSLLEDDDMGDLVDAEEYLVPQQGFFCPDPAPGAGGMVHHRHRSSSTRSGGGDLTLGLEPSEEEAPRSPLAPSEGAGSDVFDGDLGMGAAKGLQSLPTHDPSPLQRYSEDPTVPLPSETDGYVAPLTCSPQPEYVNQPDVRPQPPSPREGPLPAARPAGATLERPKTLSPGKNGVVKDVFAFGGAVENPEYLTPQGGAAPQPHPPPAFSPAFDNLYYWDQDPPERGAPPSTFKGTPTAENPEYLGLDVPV

[3] = SK-BR-3 cell growth inhibitors, pilot screen, 24 h, human (AID 572;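 active means viability at or below 10% of carrier control in both of two separate runs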;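 further: compound exposure lasted between 18 and 24 h rather than exactly 24 h; 100% = carrier-treated control wells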); details: SK-BR-3 viability, CellTiter-Glo luminescence, at 10 µM, stronger effect = lower value
[4] = HUVEC growth inhibition – cell-based, human, primary screen (AID 575;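 active means viability at or below 30% in both replicate assays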;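 further: 100% = median of untreated cell wells with 0.1% DMSO on each plate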); details: HUVEC proliferation, CellTiter-Glo luminescence, 72 h; at 10 µM; stronger effect = lower value
In short: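 Assay system: primary human umbilical vein endothelial cells / Buffer or medium: endothelial basal medium with 2% FBS plus growth supplements / Compound dosing: one dose, 10 µM final, 0.1% DMSO / Timing: 72 h treatment at 37 °C / Signal: CTG luminescence / Benchmarks: 32 DMSO-only cell-control wells (high), 32 MePR drug-control wells (low) per plate / Plate: collagen-coated 384-well format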

[5] = growth inhibitors of H69AR lung tumor, primary screen, human, duplicate replicates (AID 580;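 active means viability at or under a set limit in both replicates, limit being median viability minus 3 SD, cut at about 48% in these data, passing the limit was not always enough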;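 further: 100% = mean luminescence of untreated wells and 0% = no signal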); details: H69AR lung tumor cells viability, ATP luminescence, 72 h; at 10 µM; stronger effect = lower value
[6] = reversal of MRP1-mediated doxorubicin resistance, pilot screen, H69AR cells, doxorubicin co-treatment (AID 601;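 active means viability loss from added drug above about 55%, and viability with drug at most 40%, in both replicates, limit read from the data, passing the limit was not always enough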); details: CellTiter-Glo, 72 h, at 10 µM; for differential viability (reversal): stronger effect = higher value
[7] = 384-well plate pilot, post-Golgi transport modulator project, inhibition of yeast transport mutant growth (AID 636; in the data active means inhibition above about 31%); details: absorbance 615 nm, about 18 h, stronger effect = higher value
[8] = growth suppression of yeast trafficking mutant, preliminary HTS, modulators of trafficking downstream of Golgi apparatus project, 1536-format plate, OD 615 nm (AID 637); details: yeast transport mutant growth, absorbance 615 nm, 18 h; stronger effect = higher value
[9] = H69AR cells + 2 uM doxorubicin, measured here: viability with 2 uM doxorubicin, stronger effect = lower value
[10] = H69AR cells, compound alone cytotoxicity

SMILES | viability [1] | Her2 level [2] | viability [3] | viability [4] | viability [5] | differential viability (reversal) ([6]; H69AR cells + 2 uM doxorubicin) | viability [6, 9] | viability [6, 10] | inhibition [7] | inhibition [8]
CCOC(=O)c1c(N)nn(C(=O)C(C)C)c1-c1ccccc1 | 97% | 119% (inactive) | 97% (inactive) | 82.5% (inactive) | 109% (inactive) | 15% (inactive) | 94% | 109% | -5.95% (inactive) | -9.34% (inactive)
O=C(CN(Cc1ccc(F)cc1)C(=O)Cn1nnc2ccccc21)NCC1CCCO1 (stereo not given) | 110% | 90.5% (inactive) | 110% (inactive) | 118% (inactive) | 90.3% (inactive) | 4.51% (inactive) | 85.8% | 90.3% | 0.13% (inactive) | -1.64% (inactive)
Cc1cc(NCCN2CCOCC2)n2nc(C)c(-c3ccccc3)c2n1 | 102% | 87% (inactive) | 102% (inactive) | 91.1% (inactive) | 96.4% (inactive) | 12.8% (inactive) | 83.6% | 96.4% | -0.52% (inactive) | -3.33% (inactive)
CC(=O)c1ccc(NC(=O)c2cc(CC(C)C)on2)cc1 | 93% | 114% (inactive) | 93% (inactive) | 120% (inactive) | 89.2% (inactive) | -1.95% (inactive) | 91.1% | 89.2% | 6.15% (inactive) | -8.67% (inactive)
CCSc1nc2c(c(=O)n(C)c(=O)n2C)n1Cc1ccc(Cl)cc1 | 70.5% | 71% (inactive) | 70.5% (inactive) | 63.2% (inactive) | 83% (inactive) | -4.85% (inactive) | 87.9% | 83% | -0.92% (inactive) | 2.36% (inactive)
O=C(Nc1ccc(SC(F)F)cc1)c1ccc2nccnc2c1 | 91.5% | 77.5% (inactive) | 91.5% (inactive) | 67% (inactive) | 92.1% (inactive) | 2.67% (inactive) | 89.4% | 92.1% | -2.53% (inactive) | -2.54% (inactive)
Cc1cc(C)c2cc(CN(CC3CCCO3)C(=O)NC3CCCCC3)c(=O)[nH]c2c1 (stereo not given) | 78.5% | 89.5% (inactive) | 78.5% (inactive) | 92% (inactive) | 73.4% (inactive) | -2.42% (inactive) | 75.8% | 73.4% | -0.13% (inactive) | 15.8% (inactive)
CN(CC(=O)Nc1sccc1C#N)C1CCCCC1 | 106% | 104% (inactive) | 106% (inactive) | 89.8% (inactive) | 93.2% (inactive) | 5.53% (inactive) | 87.7% | 93.2% | -6.67% (inactive) | -4.44% (inactive)
CCOC(=O)CCC(=O)Nc1ccc(S(=O)(=O)N2CCCC2)cc1 | 94.5% | 102% (inactive) | 94.5% (inactive) | 105% (inactive) | 102% (inactive) | 5.38% (inactive) | 96.3% | 102% | -3.68% (inactive) | -4.6% (inactive)
CN(C)c1ccc(C=Nc2ccc(N(C)C)cc2)cc1 | 104% | 94% (inactive) | 104% (inactive) | 74.2% (inactive) | 70.4% (inactive) | -7.71% (inactive) | 78.1% | 70.4% | -6.22% (inactive) | -6.23% (inactive)
Cc1cccc(-n2ncc3c(N)ncnc32)c1 | 94.5% | 83.5% (inactive) | 94.5% (inactive) | 51.3% (inactive) | 98.3% (inactive) | 17.7% (inactive) | 80.6% | 98.3% | -4.67% (inactive) | -1.31% (inactive)
CCCCCC(=O)N1CC2(C)CN(C(=O)CCCCC)CC(C)(C1)C2=O | 87% | 93% (inactive) | 87% (inactive) | 96.9% (inactive) | 87.5% (inactive) | 4.14% (inactive) | 83.4% | 87.5% | 0.9% (inactive) | 6.67% (inactive)
O=C1NCC(COCc2ccccc2)O1 (stereo not given) | 110% | 96% (inactive) | 110% (inactive) | 103% (inactive) | 108% (inactive) | 18.5% (inactive) | 89.4% | 108% | -5.6% (inactive) | 0% (inactive)
CC(C)C(C(=O)Nc1ccc2c(c1)OCO2)N1C(=O)c2ccccc2C1=O (stereo not given) | 122% | 92% (inactive) | 122% (inactive) | 94.3% (inactive) | 96.1% (inactive) | 2.06% (inactive) | 94.1% | 96.1% | -4.03% (inactive) | 1.15% (inactive)
O=C(NCC1CCCO1)c1ccc(N2CCCCC2)nc1 (stereo not given) | 91.5% | 109% (inactive) | 91.5% (inactive) | 113% (inactive) | 90.1% (inactive) | 4.52% (inactive) | 85.6% | 90.1% | 0.26% (inactive) | -2.83% (inactive)
Cc1ccc(CNC(=O)C2CC(=O)OC23CCCC3)c(C)c1 (stereo not given) | 86% | 100% (inactive) | 86% (inactive) | 96.5% (inactive) | 106% (inactive) | 12.3% (inactive) | 94.1% | 106% | -5.89% (inactive) | 3.17% (inactive)
